# Results pooled from the literature.
# Cell line: BEAS-2B
# Read-out: cell growth or viability
# Technique: MTT
SMILES,setting,IC50 [µM]
OC1CCN(c2ccc(/C=N/NC(=S)NCCc3ccccc3)cc2)CC1,24 h,15
CC(=O)c1c(O)c2ccccc2oc1=O,48 h,28.9
Cc1cc(C)n(Cn2ccnc2)n1,24 h,339
C/C(=N\NC(=O)/N=C(\C)c1c(O)c2ccccc2oc1=O)c1c(O)c2ccccc2oc1=O,48 h,50.3
Cc1cc(C)n(Cn2cnc3ccccc32)n1,24 h,739
C[C@H]1[C@H](C)CC[C@]2(C(=O)O)CC[C@]3(C)C(=CC[C@@H]4[C@@]5(C)CC[C@H](O)C(C)(C)[C@@H]5CC[C@]43C)[C@H]12,24 h,16
C/C(=N\C(=O)/N=C(\C)c1c(O)c2ccccc2oc1=O)c1c(O)c2ccccc2oc1=O,48 h,21.9
COc1cccc2c1C(=O)c1c(O)c3c(c(O)c1C2=O)C[C@@](O)(C(=O)CO)C[C@@H]3O[C@H]1C[C@H](N)[C@H](O)[C@H](C)O1,24 h,> 100
OC1CCN(c2ccc(/C=N/NC(=S)NC3CCCCC3)cc2)CC1,24 h,14.5
Cc1cc(Cn2ccnc2)nn1C,24 h,> 800
OC1CCN(c2ccc(/C=N/NC(=S)Nc3cccc(Cl)c3Cl)cc2)CC1,24 h,16.9
CCOC(=O)c1cc(C)n(Cn2cnc3ccccc32)n1,24 h,422
C/C(=N\C(=S)/N=C(\C)c1c(O)c2ccccc2oc1=O)c1c(O)c2ccccc2oc1=O,48 h,9.01
OC1CCN(c2ccc(/C=N/NC(=S)NCc3ccccc3)cc2)CC1,24 h,12.6
